ChEMBL document CHEMBL1221308, “Synthesis and biological evaluation of new jasplakinolide (jaspamide) analogs” (Bioorg Med Chem Lett, 2010)

Test system: CA46
Test: Growth inhibition of human CA46 cells […] after 24 hrs
Format: functional, cell-based
Outline: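 Human CA46 Burkitt lymphoma cells treated for 24 h; growth read as cell number, IC50 derived from that count.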

Compound | IC50 (Homo sapiens, CA46, 24 h) | IC50 (ca46)
COc1ccc([C@H]2CC(=O)O[C@@H](C)C[C@@H](C)/C=C(\C)CCC(=O)N[C@@H](C)C(=O)N(C)[C@H](Cc3c[nH]c4ccccc34)C(=O)N2)cc1 | 200 nM | –
COc1ccc([C@H]2CC(=O)NC(C)C[C@@H](C)/C=C(\C)CCC(=O)N[C@@H](C)C(=O)N(C)[C@H](Cc3c(Br)[nH]c4ccccc34)C(=O)N2)cc1 (single isomer, unassigned; diastereomer 2) | – | 3000 nM
COc1ccc([C@H]2CC(=O)NC(C)C[C@@H](C)/C=C(\C)CCC(=O)N[C@@H](C)C(=O)N(C)[C@H](Cc3c(Br)[nH]c4ccccc34)C(=O)N2)cc1 (stereo in doubt) | – | 750 nM
COc1ccc([C@H]2CC(=O)O[C@@H](C)C[C@@H](C)/C=C(\C)CCC(=O)N[C@@H](C)C(=O)N[C@H](Cc3c(Br)[nH]c4ccccc34)C(=O)N2)cc1 | 3000 nM | –
C/C1=C\[C@H](C)C[C@H](C)OC(=O)C[C@H](c2ccccc2)NC(=O)[C@@H](Cc2c(Br)[nH]c3ccccc23)N(C)C(=O)[C@H](C)NC(=O)CC1 | 200 nM | –
COc1ccc([C@H]2CC(=O)O[C@@H](C)C[C@@H](C)/C=C(\C)C[C@@H](C)C(=O)N[C@@H](C)C(=O)N(C)[C@H](Cc3c(Br)[nH]c4ccccc34)C(=O)N2)cc1 | 20 nM | –
COc1ccc([C@H]2CC(=O)O[C@@H](C)C[C@@H](C)/C=C(\C)CCC(=O)NCC(=O)N(C)[C@H](Cc3c(Br)[nH]c4ccccc34)C(=O)N2)cc1 | 300 nM | –
